Data taken from PMC10840089 (RSC Advances, 2024).
“Also recorded” adds a separate entry of the source.

Legend:
[1] = target: T1, α-amylase from porcine pancreas (Sus scrofa, UniProt P00690); test: α-amylase inhibition assay; type: biochemical
T1 sequence (P00690 16-511): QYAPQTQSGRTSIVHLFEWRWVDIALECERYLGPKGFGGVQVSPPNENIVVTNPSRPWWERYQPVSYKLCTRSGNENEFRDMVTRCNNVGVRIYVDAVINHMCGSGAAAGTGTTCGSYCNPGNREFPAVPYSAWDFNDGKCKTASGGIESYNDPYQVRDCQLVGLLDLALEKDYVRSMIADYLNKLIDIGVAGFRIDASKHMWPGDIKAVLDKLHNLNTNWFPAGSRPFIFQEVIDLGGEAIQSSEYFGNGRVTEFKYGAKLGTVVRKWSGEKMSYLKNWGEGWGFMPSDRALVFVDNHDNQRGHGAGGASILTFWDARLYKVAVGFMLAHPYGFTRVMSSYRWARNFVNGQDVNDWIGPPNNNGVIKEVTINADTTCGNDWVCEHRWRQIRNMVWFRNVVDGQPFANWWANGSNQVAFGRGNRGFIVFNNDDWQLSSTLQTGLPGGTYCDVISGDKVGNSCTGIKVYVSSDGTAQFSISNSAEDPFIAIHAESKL

[2] = target: T1, α-amylase from porcine pancreas; test: α-amylase inhibition kinetics; type: biochemical; settings: for type (mechanism) of α-amylase inhibition: Lineweaver–Burk plot, starch 0.5 to 2.5%
Summary of the method: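 Porcine pancreatic enzyme (1151 U mg−1 protein) diluted in 0.2 mol L−1 phosphate buffer, pH 6, preincubated with test compound (6.25–50 μM) 5 min at 25 °C. Soluble starch (0.5–2.5%) then added, 10 min at 25 °C. Reducing sugar measured with DNS (boiling water, 15 min) at 540 nm against a glucose standard curve. Inhibition type taken from Lineweaver–Burk plots, Vmax and KM by graph fitting.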

Compound | IC50 [1] | Ki [2] | type (mechanism) of α-amylase inhibition [2]
C=C1CC[C@@H]2C(C)(C)C(=O)/C(=C/c3ccc(C)cc3)C[C@@]2(C)[C@@H]1COc1ccc2ccc(=O)oc2c1 [Compound 3f, 7-(((1R,4aS,8aR)-5,5,8a-trimethyl-7-((E)-4-methylbenzylidene)-2-methylene-6-oxodecahydronaphthalen-1-yl)methoxy)-2H-chromen-2-one] | 22.3 ± 0.9 µM | – | –
C=C1CC[C@@H]2C(C)(C)C(=O)/C(=C/c3ccc4ccccc4c3)C[C@@]2(C)[C@@H]1COc1ccc2ccc(=O)oc2c1 [Compound 3b, 7-(((1R,4aS,8aR,E)-5,5,8a-trimethyl-2-methylene-7-(naphthalen-2-ylmethylene)-6-oxodecahydronaphthalen-1-yl)methoxy)-2H-chromen-2-one] | 14.4 ± 0.3 µM | – | –
C=C1CC[C@@H]2C(C)(C)C(=O)/C(=C/c3ccc(Cl)cc3)C[C@@]2(C)[C@@H]1COc1ccc2ccc(=O)oc2c1 [Compound 3d, 7-(((1R,4aS,8aR)-7-((E)-4-chlorobenzylidene)-5,5,8a-trimethyl-2-methylene-6-oxodecahydronaphthalen-1-yl)methoxy)-2H-chromen-2-one] | 17.2 ± 0.5 µM | – | –
C=C1CC[C@@H]2C(C)(C)C(=O)/C(=C/c3ccc(Br)cc3)C[C@@]2(C)[C@@H]1COc1ccc2ccc(=O)oc2c1 [Compound 3e, 7-(((1R,4aS,8aR)-7-((E)-4-bromobenzylidene)-5,5,8a-trimethyl-2-methylene-6-oxodecahydronaphthalen-1-yl)methoxy)-2H-chromen-2-one] | 15.4 ± 0.29 µM | – | –
C=C1CC[C@@H]2C(C)(C)C(=O)/C(=C/c3ccccc3)C[C@@]2(C)[C@@H]1COc1ccc2ccc(=O)oc2c1 [Compound 3a, 7-(((1R,4aS,8aR)-7-((E)-benzylidene)-5,5,8a-trimethyl-2-methylene-6-oxodecahydronaphthalen-1-yl)methoxy)-2H-chromen-2-one] | 29 ± 0.65 µM | – | –
C=C1CC[C@@H]2C(C)(C)C(=O)/C(=C/c3ccc(C(C)(C)C)cc3)C[C@@]2(C)[C@@H]1COc1ccc2ccc(=O)oc2c1 [Compound 3g, 7-(((1R,4aS,8aR)-7-((E)-4-(tert-butyl)benzylidene)-5,5,8a-trimethyl-2-methylene-6-oxodecahydronaphthalen-1-yl)methoxy)-2H-chromen-2-one] | 22.7 ± 0.86 µM | – | –
C=C1CC[C@@H]2C(C)(C)C(=O)/C(=C/c3ccc(OC)cc3)C[C@@]2(C)[C@@H]1COc1ccc2ccc(=O)oc2c1 [Compound 3h, 7-(((1R,4aS,8aR)-7-((E)-4-methoxybenzylidene)-5,5,8a-trimethyl-2-methylene-6-oxodecahydronaphthalen-1-yl)methoxy)-2H-chromen-2-one] | 13.5 ± 0.54 µM | – | –
C=C1CC[C@@H]2C(C)(C)C(=O)/C(=C/c3ccc(F)cc3)C[C@@]2(C)[C@@H]1COc1ccc2ccc(=O)oc2c1 [Compound 3c, 7-(((1R,4aS,8aR)-7-((E)-4-fluorobenzylidene)-5,5,8a-trimethyl-2-methylene-6-oxodecahydronaphthalen-1-yl)methoxy)-2H-chromen-2-one] | 13.2 ± 0.73 µM | – | –
C=C1CC[C@@H]2C(C)(C)C(=O)CC[C@@]2(C)[C@@H]1COc1ccc2ccc(=O)oc2c1 [Compound 2, 7-(((1R,4aS,8aR)-5,5,8a-trimethyl-2-methylene-6-oxodecahydronaphthalen-1-yl)methoxy)-2H-chromen-2-one] | 25 ± 0.99 µM | – | –

Further lines, with some results ahead:

IC50 [1] | Ki [2] | Compound | type (mechanism) of α-amylase inhibition [2]
13 ± 0.96 µM | – | C=C1CC[C@@H]2C(C)(C)C(=O)/C(=C/c3ccc(OC)c(OC)c3)C[C@@]2(C)[C@@H]1COc1ccc2ccc(=O)oc2c1 [Compound 3j, 7-(((1R,4aS,8aR)-7-((E)-3,4-dimethoxybenzylidene)-5,5,8a-trimethyl-2-methylene-6-oxodecahydronaphthalen-1-yl)methoxy)-2H-chromen-2-one] | non-competitive inhibition
8.83 ± 0.22 µM | – | C=C1CC[C@@H]2C(C)(C)C(=O)/C(=C/c3ccc(N4CCCC4)cc3)C[C@@]2(C)[C@@H]1COc1ccc2ccc(=O)oc2c1 [Compound 3m, 7-(((1R,4aS,8aR)-5,5,8a-trimethyl-2-methylene-6-oxo-7-((E)-4-(pyrrolidin-1-yl)benzylidene)decahydronaphthalen-1-yl)methoxy)-2H-chromen-2-one] | mixed non-competitive-uncompetitive inhibitor; also recorded: mixed non-competitive-uncompetitive inhibition
10.8 ± 0.6 µM | – | C=C1CC[C@@H]2C(C)(C)C(=O)/C(=C/c3ccc(N(C)C)cc3)C[C@@]2(C)[C@@H]1COc1ccc2ccc(=O)oc2c1 [Compound 3l, 7-(((1R,4aS,8aR)-7-((E)-4-(dimethylamino)benzylidene)-5,5,8a-trimethyl-2-methylene-6-oxodecahydronaphthalen-1-yl)methoxy)-2H-chromen-2-one] | mixed competitive-non-competitive inhibitors
7.24 ± 0.36 µM | 1.02 µM | C=C1CC[C@@H]2C(C)(C)C(=O)/C(=C/c3cccc(OC(F)(F)C(F)F)c3)C[C@@]2(C)[C@@H]1COc1ccc2ccc(=O)oc2c1 [Compound 3k, 7-(((1R,4aS,8aR)-5,5,8a-trimethyl-2-methylene-6-oxo-7-((E)-3-(1,1,2,2-tetrafluoroethoxy)benzylidene)decahydronaphthalen-1-yl)methoxy)-2H-chromen-2-one] | mixed competitive-non-competitive inhibitors
14.5 ± 0.3 µM | – | C=C1CC[C@@H]2C(C)(C)C(=O)/C(=C/c3ccccc3OC)C[C@@]2(C)[C@@H]1COc1ccc2ccc(=O)oc2c1 [Compound 3i, 7-(((1R,4aS,8aR)-7-((E)-2-methoxybenzylidene)-5,5,8a-trimethyl-2-methylene-6-oxodecahydronaphthalen-1-yl)methoxy)-2H-chromen-2-one] | –
